Experimental data taken from ChEMBL document CHEMBL4350955, “Novel Chemical Series of 5-Lipoxygenase-Activating Protein Inhibitors for Treatment of Coronary Artery Disease” (J Med Chem, 2019).
pIC50: −log10 of the molar value. Values after ≈ are worked out from the molar mass of the structure shown.

Tests used:
[1] = target: T1, Arachidonate 5-lipoxygenase-activating protein (Homo sapiens, UniProt P20292); assay: (§1) Inhibition of FLAP in human whole blood assessed as reduction in calcium ionophore-stimulated LTB4 production preincubated for 30 mins followed by calcium ionophore stimulation and measured after 20 mins by EIA; format: tissue-based
T1 sequence (P20292 whole entry): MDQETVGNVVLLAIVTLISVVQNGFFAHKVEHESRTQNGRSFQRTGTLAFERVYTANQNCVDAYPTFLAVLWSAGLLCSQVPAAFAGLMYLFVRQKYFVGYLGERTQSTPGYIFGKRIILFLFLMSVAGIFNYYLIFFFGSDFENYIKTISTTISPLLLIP

[2] = target: T2, Arachidonate 5-lipoxygenase-activating protein (Homo sapiens) (UniProt P20292); assay: as §1; format: tissue-based
T2 sequence (whole entry): T1 sequence (P20292 whole entry)

[3] = Distribution coefficient between octanol and sodium phosphate buffer, logD of the compound in pH 7.4 buffer by LC-MS/MS-based shake flask method
[4] = Genotoxicity in Salmonella typhimurium by Ames test; format: toxicity; settings: salmonella enterica subsp. enterica serovar typhimurium
Summary of the method: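 Two-strain Salmonella Ames test, with and without metabolic activation by rat liver S9 fraction; applied to amino pyrazole building blocks present in the series.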

[5] = target: T1, Arachidonate 5-lipoxygenase-activating protein; assay: Inhibition of [3H]MK0591 binding to human FLAP expressed in […] cell membranes measured after 60 to 80 mins by scintillation counting method
physchem = settings: phosphate buffer, pH 7.4
[6] = Apparent permeability across apical to basolateral side in human Caco2 cells; settings: Caco-2
hERG (KCNH2) = hERG (KCNH2) (Homo sapiens, UniProt Q12809); assay: Inhibition of human ERG at 10 uM high-throughput electrophysiology assay relative to control
Sequence of hERG (KCNH2) (Q12809 whole entry): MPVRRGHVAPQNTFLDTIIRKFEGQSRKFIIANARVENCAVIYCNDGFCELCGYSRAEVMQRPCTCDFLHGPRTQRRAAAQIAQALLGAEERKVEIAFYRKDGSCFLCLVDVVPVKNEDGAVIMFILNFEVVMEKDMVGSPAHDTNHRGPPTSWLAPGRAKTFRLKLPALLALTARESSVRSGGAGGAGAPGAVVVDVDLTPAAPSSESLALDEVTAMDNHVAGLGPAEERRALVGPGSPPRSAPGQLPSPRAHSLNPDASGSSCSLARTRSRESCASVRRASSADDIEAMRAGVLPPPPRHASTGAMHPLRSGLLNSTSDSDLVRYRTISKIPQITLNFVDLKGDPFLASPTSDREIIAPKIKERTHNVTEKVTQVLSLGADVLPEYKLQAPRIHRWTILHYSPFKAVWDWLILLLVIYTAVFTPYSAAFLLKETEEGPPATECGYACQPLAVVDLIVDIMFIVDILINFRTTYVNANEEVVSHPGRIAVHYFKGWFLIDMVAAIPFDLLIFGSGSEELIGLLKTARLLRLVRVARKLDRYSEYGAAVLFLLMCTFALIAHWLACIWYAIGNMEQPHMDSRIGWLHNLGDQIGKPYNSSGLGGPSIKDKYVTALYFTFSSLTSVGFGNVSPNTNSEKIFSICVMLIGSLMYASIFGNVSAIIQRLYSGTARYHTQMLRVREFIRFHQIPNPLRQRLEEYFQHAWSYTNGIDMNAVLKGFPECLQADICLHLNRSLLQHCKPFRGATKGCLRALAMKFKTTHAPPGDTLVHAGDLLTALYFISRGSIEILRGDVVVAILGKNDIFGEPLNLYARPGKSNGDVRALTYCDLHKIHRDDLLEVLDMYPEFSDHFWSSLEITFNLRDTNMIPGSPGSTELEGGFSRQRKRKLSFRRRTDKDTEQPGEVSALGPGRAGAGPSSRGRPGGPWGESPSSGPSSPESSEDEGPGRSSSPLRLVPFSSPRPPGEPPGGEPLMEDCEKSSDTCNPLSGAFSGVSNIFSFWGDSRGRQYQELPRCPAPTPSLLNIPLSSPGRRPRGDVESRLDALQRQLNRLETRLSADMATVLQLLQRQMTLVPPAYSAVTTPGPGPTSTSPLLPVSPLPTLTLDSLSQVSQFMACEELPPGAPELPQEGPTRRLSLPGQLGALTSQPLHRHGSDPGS

Cytochrome P450 2C9 = Cytochrome P450 2C9 (Homo sapiens, UniProt P11712); assay: Inhibition of recombinant human CYP2C9 expressed in Escherichia coli assessed as maximum reduction in metabolite formation using coumarin based substrate by fluorescence assay; format: ADME
Sequence of Cytochrome P450 2C9 (P11712 whole entry): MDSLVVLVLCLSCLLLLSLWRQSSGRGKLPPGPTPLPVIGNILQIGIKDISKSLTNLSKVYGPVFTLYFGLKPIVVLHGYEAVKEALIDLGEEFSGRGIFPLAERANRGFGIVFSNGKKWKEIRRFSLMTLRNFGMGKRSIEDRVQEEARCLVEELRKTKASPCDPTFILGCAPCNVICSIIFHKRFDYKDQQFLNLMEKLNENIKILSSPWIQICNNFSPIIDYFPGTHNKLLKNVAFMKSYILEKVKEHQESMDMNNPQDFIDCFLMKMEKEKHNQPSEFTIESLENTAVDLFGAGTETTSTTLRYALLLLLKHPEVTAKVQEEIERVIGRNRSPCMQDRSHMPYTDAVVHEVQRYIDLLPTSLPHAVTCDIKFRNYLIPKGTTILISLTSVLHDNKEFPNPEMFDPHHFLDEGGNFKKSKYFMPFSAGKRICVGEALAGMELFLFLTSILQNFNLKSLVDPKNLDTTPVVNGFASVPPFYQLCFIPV

[7] = Intrinsic clearance in cryopreserved human hepatocytes assessed as per million cells at 1 uM measured up to 60 mins by LC-MS/MS analysis; format: ADME, cell-based, Hepatocyte; settings: read-out: CLH
[8] = Metabolic stability in human hepatocytes assessed as parent compound remaining; format: ADME, cell-based, Hepatocyte
Cytochrome P450 3A4 = Cytochrome P450 3A4 (Homo sapiens, UniProt P08684); assay: Inhibition of recombinant human CYP3A4 expressed in Escherichia coli assessed as maximum reduction in metabolite formation using coumarin based substrate by fluorescence assay
Sequence of Cytochrome P450 3A4 (P08684 whole entry): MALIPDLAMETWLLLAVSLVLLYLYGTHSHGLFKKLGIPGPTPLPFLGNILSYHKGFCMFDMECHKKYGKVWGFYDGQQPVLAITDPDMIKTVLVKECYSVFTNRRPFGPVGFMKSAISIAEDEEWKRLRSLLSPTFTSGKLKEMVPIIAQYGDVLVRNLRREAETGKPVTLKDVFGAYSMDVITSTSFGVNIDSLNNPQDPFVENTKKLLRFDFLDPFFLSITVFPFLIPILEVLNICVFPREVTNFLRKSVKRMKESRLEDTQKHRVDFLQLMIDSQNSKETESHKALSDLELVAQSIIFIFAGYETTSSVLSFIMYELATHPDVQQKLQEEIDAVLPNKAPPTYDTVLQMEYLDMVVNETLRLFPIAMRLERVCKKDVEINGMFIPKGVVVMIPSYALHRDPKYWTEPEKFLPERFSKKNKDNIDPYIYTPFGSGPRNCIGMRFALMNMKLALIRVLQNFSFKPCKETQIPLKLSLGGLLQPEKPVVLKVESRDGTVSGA

[9] = target: Voltage-gated inwardly rectifying potassium channel KCNH2 (Homo sapiens, UniProt Q12809); assay: Inhibition of human ERG by high-throughput electrophysiology assay
Sequence of Voltage-gated inwardly rectifying potassium channel KCNH2 (Q12809 whole entry): as the sequence (Q12809 whole entry) above

Row | Compound | pIC50 [1] | fpIC50 [2] | logD [3] | Activity [4] | pIC50 [5] | solubility at 24 h (physchem) [µM] | Papp A→B [6] [×10⁻⁶ cm/s] | inhibition at 10 µM (hERG (KCNH2)) [%] | pIC50 (Cytochrome P450 2C9) | hepatocyte CLint at 1 µM [7] [µL/min/1e6 cells] | Stability [8] [%] | pIC50 (Cytochrome P450 3A4) | pIC50 [9]
1 | Cc1cc(-c2ccc(C(=O)[C@@H]3CCCC[C@H]3C(=O)Nc3cn(C)nc3C(F)F)cc2)n[nH]1 | 7.20 | 8.5 | 3.5 | Toxic | 8.00 | – | – | – | – | – | – | – | –
2 | Cc1cc(-c2ccc(C(=O)[C@@H]3CCCC[C@H]3C(=O)Nc3cn(C)nc3C#N)cc2)n[nH]1 | – | 8.5 | 3.5 | Non-Toxic | – | 25 (≈ 10.4 µg/mL) | 27 | 23 | 5.10 | 6 | – | – | –
3 | Cn1cc(NC(=O)[C@@H]2C[C@@H]3C[C@@H]3C[C@H]2C(=O)c2ccc(-c3cc[nH]n3)cc2)c(C(F)(F)F)n1 | 7.60 | 9 | 3.7 | – | 7.90 | 27 (≈ 12.4 µg/mL) | 57 | – | – | 13 | 76 | 5.40 | –
4 | Cc1cc(-c2ccc(C(=O)[C@@H]3CCCC[C@H]3C(=O)Nc3cn(C)nc3C(N)=O)c(F)c2)[nH]n1 | – | 8.3 | 3.5 | – | – | 31 (≈ 14 µg/mL) | 17 | – | – | 18 | – | 5.20 | < 4.50
